High-throughput results: PubChem, Johns Hopkins Ion Channel Center
KCNK3 inh: human KCNK3 channel inhibition, primary screen; O14649; CHO-KCNK3 thallium flux, FluxOR fluorescence; hits give low values; B-score at 10 µM; hit rate 0.84% among 340,000; AID 602410;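 active = B-score under library mean minus 4 SD, starting fluorescence ratio at most library mean plus 5 SD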;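 note: more negative B-score means stronger inhibition of thallium flux through KCNK3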
KCNK9 inh: inhibitors of human KCNK9 two-pore domain potassium channel; HEK293 KCNK9, FluxOR thallium flux fluorescence; hits give low values; B-score at 10 µM; hit rate 1.2% among 310,000; AID 488922;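 active = ratio B-score over 3 SD below the library mean, with starting fluorescence within 5 SD of its mean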;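 note: negative B-score means less thallium flux so channel inhibition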
KCNQ1 pot: potentiators or activators of human KCNQ1 potassium channel; P51787; CHO-K1 KCNQ1, thallium flux FluxOR fluorescence; hits give high values; B-score at 10 µM; hit rate 0.35% among 310,000; AID 2648;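 active = fluorescence ratio B-score, a plate-corrected score, at least three library SD, with initial intensity B-score within 5 SD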
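assay system = CHO-K1 cells stably expressing KCNQ1 | medium = assay buffer, equal DMSO in all wells | timing = 37 °C overnight plating, 90-min dark dye load, 20-min compound pretreatment | measured by = kinetic FluxOR thallium fluorescence, 10-s 1-Hz baseline, 110-s post-stimulus read | measure = fluorescence change relative to baseline, converted to B score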
KCNQ1 block: inhibitors of human KCNQ1 potassium channel; AID 2642; hit rate 1.3% among 310,000; CHO-K1 KCNQ1, FluxOR thallium flux fluorescence; hits give high values; B-score at 10 µM;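 active = compounds whose thallium flux B-score, printed positive for inhibition, exceeds three library SD while starting fluorescence stays within three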;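 note: channel opened by potassium depolarization with thallium stimulus after 20 min compound exposure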
hERG rescue: shields human hERG channel from block by proarrhythmic agents; activation (rescue from dofetilide block), less the hit threshold, % at 10 µM; Q12809; CHO-hERG, FluxOR thallium flux, dofetilide IC70 present; hit rate 0.51% among 310,000;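 active = activation above the mean of controls blocked by dofetilide plus 5 SD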;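 note: thallium influx through hERG after potassium depolarization seen as dye fluorescence rise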
Target sequence (Q12809 whole entry, looked up): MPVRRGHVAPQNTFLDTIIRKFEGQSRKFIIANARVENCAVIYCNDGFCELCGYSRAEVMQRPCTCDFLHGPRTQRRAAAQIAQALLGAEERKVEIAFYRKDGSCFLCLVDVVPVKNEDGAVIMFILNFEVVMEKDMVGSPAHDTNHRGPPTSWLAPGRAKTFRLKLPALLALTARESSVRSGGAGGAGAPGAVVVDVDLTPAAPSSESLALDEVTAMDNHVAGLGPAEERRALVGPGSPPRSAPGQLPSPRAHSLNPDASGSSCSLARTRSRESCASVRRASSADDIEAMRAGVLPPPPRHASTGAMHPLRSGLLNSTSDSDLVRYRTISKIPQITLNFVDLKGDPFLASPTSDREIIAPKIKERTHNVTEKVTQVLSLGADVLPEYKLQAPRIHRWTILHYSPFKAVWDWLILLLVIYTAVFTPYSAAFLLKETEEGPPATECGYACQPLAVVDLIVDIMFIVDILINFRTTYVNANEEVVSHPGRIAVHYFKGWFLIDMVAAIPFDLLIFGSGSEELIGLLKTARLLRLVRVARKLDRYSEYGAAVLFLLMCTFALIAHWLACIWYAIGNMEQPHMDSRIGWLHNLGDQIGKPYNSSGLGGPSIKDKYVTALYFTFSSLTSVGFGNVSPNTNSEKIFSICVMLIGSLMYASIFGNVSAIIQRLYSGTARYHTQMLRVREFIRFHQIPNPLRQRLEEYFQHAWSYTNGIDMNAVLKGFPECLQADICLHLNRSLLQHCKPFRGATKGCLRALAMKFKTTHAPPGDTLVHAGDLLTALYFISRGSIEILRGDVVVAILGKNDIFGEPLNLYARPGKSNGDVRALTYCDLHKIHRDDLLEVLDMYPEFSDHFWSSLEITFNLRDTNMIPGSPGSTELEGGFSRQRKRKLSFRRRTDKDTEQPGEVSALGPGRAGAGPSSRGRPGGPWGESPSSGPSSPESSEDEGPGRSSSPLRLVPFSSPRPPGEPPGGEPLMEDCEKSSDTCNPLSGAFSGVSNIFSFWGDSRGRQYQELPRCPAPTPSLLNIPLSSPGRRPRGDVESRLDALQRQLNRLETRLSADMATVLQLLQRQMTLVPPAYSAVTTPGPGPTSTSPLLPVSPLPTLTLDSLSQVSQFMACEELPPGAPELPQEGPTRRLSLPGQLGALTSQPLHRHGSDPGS
Kir21 block: Kir2.1 (mouse) channel inhibition; P35561; HEK293-Kir2.1, FluxOR thallium flux fluorescence; hits give low values; B-score at 10 µM; hit rate 0.85% among 310,000; AID 1672;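 active = fluorescence ratio B-score at or below minus 3 SD of library scores, with starting-brightness B-score within 2 SD, cut at about -4.2 in these data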;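 note: channel flux triggered by added potassium and thallium sulfate stimulus; B-score of peak minus minimum fluorescence over baseline after thallium stimulus; more negative B-score means stronger Kir2.1 block with less thallium influx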
Of the large screens only hits and unclear results are named; the others gave an inactive call. Shown are actives, neighbours in structure and some others; about 3.7% of the full set was active somewhere.

Cc1ccc(S(=O)(=O)Nc2cccc(C(=O)NCC3(N4CCCCC4)CCCCC3)c2)cc1F	none
Cc1nc(C)c(C(=O)N2CCCC(C(=O)c3ccc(Cl)cc3C)C2)s1 (configuration not stated)	none
COCCCNC(=O)CSc1nc2ccccc2c(=O)n1CCCN1CCCCC1	none
CCCc1cnc(N2CCN(C(=O)c3ccccc3)CC2)nc1	none
CNC(=O)CN(c1ccc(Oc2ccccc2)cc1)S(=O)(=O)c1ccc(C)cc1	none
N#C/C(=C\c1ccc(N2CCOCC2)o1)C(=O)Nc1ccc(O)cc1	KCNQ1 block 7
CC(CCc1ccc(O)cc1)NC(c1ccccc1)c1ccc(Cl)cc1 (configuration not stated)	KCNQ1 block 12
COc1ccc(OC)c(C(=O)c2coc3ccc(O)c(CN(C)C)c23)c1	none
CCCCNC(=O)CCc1c(C)nc2nc(-c3cc(OC)cc(OC)c3)nn2c1C	none
O=C(Nc1ccc(S(=O)(=O)N2CCCCC2)cc1)c1ccc(CN2CCc3ccccc3C2)cc1	KCNQ1 block 6
CC(=O)N1CCN(c2ccccc2NC(=O)COc2ccccc2C)CC1	none
Cc1cccc(NC(=O)CC(=O)Nc2cccc(C)c2)c1	none
O=C(Nc1ncc(Cc2cccc(Cl)c2)s1)c1cccs1	KCNK9 inh -6.7
O=C1Cc2ccccc2Sc2c(OCCN3CCCCC3)cccc21	Kir21 block -7.7
Cc1ccc(/C=C(\C#N)C(=O)NC(C)c2ccccc2)o1 (configuration not stated)	none
COc1cccc([C@@H]2Oc3ccc(OC)cc3C(=O)[C@H]2OC(=O)NCc2ccc3c(c2)OCO3)c1	hERG rescue 4.6 (no result: KCNK3 inh)
N#C/C(=C\c1cccnc1)C(=O)Nc1cccc(Cl)c1	hERG rescue 8.5
COc1ccc(/C=C(/C(=O)Nc2ccccc2C(=O)NC(C)C)c2ccccc2)cc1	KCNQ1 block 6
COc1ccc(C(=O)Nc2ccc3c(c2)nc(CCNC(=O)c2ccco2)n3C)cc1	none
CC(C)(C)N1[C@@H](CC(=O)O)c2cc(C(F)(F)F)ccc2S1(=O)=O	none
O=C(Nc1ccccc1N1CCOCC1)c1cccc(F)c1	none
Cc1ccc(S(=O)(=O)n2nc(OC(=O)c3cccc(F)c3)cc2N)cc1	none
O=C(Nc1cccc(-c2nc3ccccc3[nH]2)c1)c1ccco1	KCNK9 inh -6.9
CC(C)NC(=O)N(C)C[C@H]1Oc2ccc(NC(=O)Nc3ccc(C(F)(F)F)cc3)cc2C(=O)N([C@H](C)CO)C[C@@H]1C	none (no result: KCNK9 inh, KCNQ1 pot, KCNQ1 block, hERG rescue, Kir21 block)
C/C(=N\NC(=S)NCc1ccccc1)c1ccco1	hERG rescue 4.9
COc1ccc([C@@H]2C[C@H](c3ccccc3)Oc3cc(OC)c(OC)c(OC)c32)cc1	KCNK9 inh -6.8
COc1cc(CN(C)Cc2cccc3ccccc23)cc([N+](=O)[O-])c1O	none
Cc1ccc(NC(=S)NNC(=O)c2ccccc2O)c(C)c1	KCNQ1 block 10
Cc1ccc(C(=O)Nc2cccc(C(=O)NCc3ccccc3)c2)o1	none
COc1ccc(CN2CCNC(=O)C2CC(=O)N(C)Cc2ccon2)c(OC)c1 (configuration not stated)	KCNQ1 block 6
COc1cccc(-c2nnn(CC(=O)N3CCC(C)CC3)n2)c1	none
Cc1ccsc1/C=C/C1=Cc2c(sc(NC(=O)CSc3n[nH]c(N)n3)c2C#N)C(C)(C)C1	KCNQ1 block 8
Cc1ccc2[nH]c3c(c2c1)CCN1C(=O)OC(C)(C)C31C (configuration not stated)	none
CC(NC(=O)Cn1cc2c(n1)CCCCC2)c1ccccc1 (configuration not stated)	none
CCCCOC(=O)c1ccc(NC(=S)NC(=O)c2ccco2)cc1	KCNQ1 pot 11
O=C(Nc1cc(C(F)(F)F)ccc1Cl)C(Sc1ccccn1)c1ccccc1 (configuration not stated)	KCNK9 inh -8.09
COc1ccc(CN(C)C(=O)COC(=O)c2ccc(-c3ccccc3)cc2)c(OC)c1OC	KCNK3 inh -9.3 (no result: KCNK9 inh, KCNQ1 pot, KCNQ1 block, hERG rescue, Kir21 block)
CCOc1cccc(CNCCO)c1OCc1ccc(Cl)cc1Cl	Kir21 block -6.1
Cc1cc(C(=O)CSc2nnnn2-c2ccccc2)c(C)n1-c1ccc2c(c1)OCO2	none
COc1cc(Cl)ccc1OCc1cc(C(=O)N(C)CC2CCCCO2)no1 (configuration not stated)	Kir21 block -4.5
